ChEMBL document CHEMBL5678817, “FTBMT, a Novel and Selective GPR52 Agonist, Demonstrates Antipsychotic-Like and Procognitive Effects in Rodents, Revealing a Potential Therapeutic Agent for Schizophrenia” (J Pharmacol Exp Ther, 2017)
Activity calls are given as the source filed them.

How the values were obtained:
[1] = target: Adenosine receptor A1 (Homo sapiens) (UniProt P30542); assay: Inhibition of Adenosine A1 receptor (unknown origin) at 10 uM relative to control
Outline: (§1)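 Single-point screen at 10 μM across receptor, ion channel and enzyme binding or activity assays. Expressed as percent inhibition versus control; negative values denote stimulation.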

[2] = target: Sodium-dependent serotonin transporter (Homo sapiens) (UniProt P31645); assay: Inhibition of SERT receptor (unknown origin) at 10 uM relative to control
Sodium-dependent serotonin transporter (Homo sapiens), sequence (P31645 whole entry, looked up): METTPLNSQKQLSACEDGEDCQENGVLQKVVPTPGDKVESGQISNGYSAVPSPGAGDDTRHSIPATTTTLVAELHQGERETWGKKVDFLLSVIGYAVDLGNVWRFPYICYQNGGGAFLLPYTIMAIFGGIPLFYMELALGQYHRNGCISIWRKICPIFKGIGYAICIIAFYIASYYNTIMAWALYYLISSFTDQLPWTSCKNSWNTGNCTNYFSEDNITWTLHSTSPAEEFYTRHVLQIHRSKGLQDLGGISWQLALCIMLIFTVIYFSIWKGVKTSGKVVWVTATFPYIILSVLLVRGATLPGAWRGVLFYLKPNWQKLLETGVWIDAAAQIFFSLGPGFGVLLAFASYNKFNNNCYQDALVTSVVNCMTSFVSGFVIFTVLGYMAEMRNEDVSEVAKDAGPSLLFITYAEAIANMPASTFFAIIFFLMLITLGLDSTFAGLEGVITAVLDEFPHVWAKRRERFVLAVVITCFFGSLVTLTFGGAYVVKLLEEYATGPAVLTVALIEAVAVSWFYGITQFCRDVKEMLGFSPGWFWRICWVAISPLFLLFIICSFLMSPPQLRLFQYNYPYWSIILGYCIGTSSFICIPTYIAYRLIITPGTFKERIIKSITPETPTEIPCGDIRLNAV
Outline: (§2)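 Part of a 98-target external biochemical selectivity panel that used radioligand/receptor binding-type assays. Compound tested once at 10 µM. Results are reported as % inhibition versus control; negative values mean stimulation of receptor activity.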

Mus musculus [3] = assay: Antipsychotic activity in C57BL/6N mouse assessed as increase in c-fos positive cells in entorhinal cortex at 30 mg/kg, po measured for 2 hrs by immunohistochemistry analysis; assay type: functional, organism-based
[4] = target: Sodium-dependent noradrenaline transporter (Homo sapiens) (UniProt P23975); assay: Inhibition of Norepinephrine transporter (unknown origin) at 10 uM relative to control; outline: as §2
Sodium-dependent noradrenaline transporter (Homo sapiens), sequence (P23975 whole entry): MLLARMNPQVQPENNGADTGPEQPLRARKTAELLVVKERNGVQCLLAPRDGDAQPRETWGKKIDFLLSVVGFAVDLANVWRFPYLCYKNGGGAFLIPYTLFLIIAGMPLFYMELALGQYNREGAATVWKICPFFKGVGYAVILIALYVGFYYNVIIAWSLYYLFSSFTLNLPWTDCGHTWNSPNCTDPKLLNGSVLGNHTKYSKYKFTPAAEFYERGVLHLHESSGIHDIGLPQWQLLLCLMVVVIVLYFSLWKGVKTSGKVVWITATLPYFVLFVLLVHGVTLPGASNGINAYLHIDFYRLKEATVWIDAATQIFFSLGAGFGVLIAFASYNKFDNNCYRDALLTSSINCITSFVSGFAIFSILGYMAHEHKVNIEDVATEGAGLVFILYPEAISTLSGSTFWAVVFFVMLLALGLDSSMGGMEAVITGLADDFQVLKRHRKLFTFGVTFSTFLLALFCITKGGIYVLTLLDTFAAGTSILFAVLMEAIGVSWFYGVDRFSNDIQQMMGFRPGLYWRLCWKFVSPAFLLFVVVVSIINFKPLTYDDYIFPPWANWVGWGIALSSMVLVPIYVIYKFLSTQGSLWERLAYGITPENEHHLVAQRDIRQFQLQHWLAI

[5] = target: Glutamate [NMDA] receptor (Homo sapiens) (UniProt Q05586+Q12879+Q13224+O15399+O60391+Q14957+Q8TCU5); assay: Inhibition of Glutamate NMDA receptor (unknown origin) at 10 uM relative to control; assay type: protein-complex assay; outline: as §2
[6] = target: Rho-associated protein kinase 1 (Homo sapiens) (UniProt Q13464); assay: Inhibition of ROCK1 (unknown origin) at 10 uM relative to control
Rho-associated protein kinase 1 (Homo sapiens), sequence (Q13464 2-1354 limits assumed): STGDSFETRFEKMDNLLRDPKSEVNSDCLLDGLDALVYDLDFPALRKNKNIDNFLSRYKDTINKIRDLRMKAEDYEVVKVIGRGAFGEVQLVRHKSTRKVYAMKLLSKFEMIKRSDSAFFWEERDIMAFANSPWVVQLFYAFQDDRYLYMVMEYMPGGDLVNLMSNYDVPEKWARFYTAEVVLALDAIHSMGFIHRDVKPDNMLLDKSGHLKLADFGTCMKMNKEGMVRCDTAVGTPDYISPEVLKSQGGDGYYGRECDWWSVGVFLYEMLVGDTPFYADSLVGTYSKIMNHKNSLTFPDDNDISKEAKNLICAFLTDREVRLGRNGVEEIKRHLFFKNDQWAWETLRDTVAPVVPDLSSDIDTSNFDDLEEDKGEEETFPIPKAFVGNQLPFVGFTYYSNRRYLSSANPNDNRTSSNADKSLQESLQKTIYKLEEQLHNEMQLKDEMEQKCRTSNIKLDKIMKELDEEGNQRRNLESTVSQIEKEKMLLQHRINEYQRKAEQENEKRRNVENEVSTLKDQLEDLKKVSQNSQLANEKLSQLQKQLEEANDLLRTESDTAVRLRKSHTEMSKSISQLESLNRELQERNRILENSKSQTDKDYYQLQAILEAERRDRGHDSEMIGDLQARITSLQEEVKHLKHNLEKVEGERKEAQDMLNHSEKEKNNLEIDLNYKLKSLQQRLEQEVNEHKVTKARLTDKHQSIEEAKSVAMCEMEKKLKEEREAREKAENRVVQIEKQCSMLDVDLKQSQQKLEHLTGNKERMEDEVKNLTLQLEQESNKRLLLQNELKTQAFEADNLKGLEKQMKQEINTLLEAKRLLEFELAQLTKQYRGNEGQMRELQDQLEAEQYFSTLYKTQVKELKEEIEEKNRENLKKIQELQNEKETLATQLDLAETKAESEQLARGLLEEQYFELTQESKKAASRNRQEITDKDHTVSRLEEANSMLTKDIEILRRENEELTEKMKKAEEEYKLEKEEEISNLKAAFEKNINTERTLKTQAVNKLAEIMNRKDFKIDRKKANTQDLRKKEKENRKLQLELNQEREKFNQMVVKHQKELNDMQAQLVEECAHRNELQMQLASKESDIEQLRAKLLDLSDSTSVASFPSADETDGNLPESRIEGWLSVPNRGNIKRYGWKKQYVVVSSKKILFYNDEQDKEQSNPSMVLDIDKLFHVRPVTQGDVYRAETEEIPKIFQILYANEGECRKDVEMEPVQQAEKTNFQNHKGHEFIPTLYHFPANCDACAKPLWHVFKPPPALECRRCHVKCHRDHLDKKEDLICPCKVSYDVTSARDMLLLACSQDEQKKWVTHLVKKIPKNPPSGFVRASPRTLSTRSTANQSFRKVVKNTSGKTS
Outline: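 Enzyme activity assays from the same 98-target biochemical panel. Single test concentration of 10 µM. Read-out is % inhibition of enzyme activity relative to control; negative percentages indicate activation of the enzyme.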

Homo sapiens [7] = organism: Homo sapiens; assay: Inhibition of Ca2+ ATPase (unknown origin) at 10 uM relative to control; outline: as §1
[8] = Toxicity in ICR mouse assessed as catelepsy upto 100 mg/kg, po measured for 60 mins by bar test; assay type: organism-based; details: in vivo, 1 h
Outline: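 Male ICR mice (6–7 weeks) were dosed orally 60 min before testing. Forepaws were placed on a 2 mm bar set 6.5 cm high, and time on the bar was recorded with a 30 s cutoff. Each mouse was tested three times and the times averaged. n = 5–6.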

[9] = target: Voltage-gated L-type calcium channel (Homo sapiens, UniProt O60840+Q01668+Q13698+Q13936); assay: Inhibition of Calcium channel L-type (unknown origin) at 10 uM in presence of phenylalkylamine relative to control; assay type: protein assay; details: probe phenylalkylamine; outline: as §1
[10] = target: Cholinesterase (Homo sapiens) (UniProt P06276); assay: Inhibition of Choline esterase (unknown origin) at 10 uM relative to control
Cholinesterase (Homo sapiens), sequence (P06276 whole entry): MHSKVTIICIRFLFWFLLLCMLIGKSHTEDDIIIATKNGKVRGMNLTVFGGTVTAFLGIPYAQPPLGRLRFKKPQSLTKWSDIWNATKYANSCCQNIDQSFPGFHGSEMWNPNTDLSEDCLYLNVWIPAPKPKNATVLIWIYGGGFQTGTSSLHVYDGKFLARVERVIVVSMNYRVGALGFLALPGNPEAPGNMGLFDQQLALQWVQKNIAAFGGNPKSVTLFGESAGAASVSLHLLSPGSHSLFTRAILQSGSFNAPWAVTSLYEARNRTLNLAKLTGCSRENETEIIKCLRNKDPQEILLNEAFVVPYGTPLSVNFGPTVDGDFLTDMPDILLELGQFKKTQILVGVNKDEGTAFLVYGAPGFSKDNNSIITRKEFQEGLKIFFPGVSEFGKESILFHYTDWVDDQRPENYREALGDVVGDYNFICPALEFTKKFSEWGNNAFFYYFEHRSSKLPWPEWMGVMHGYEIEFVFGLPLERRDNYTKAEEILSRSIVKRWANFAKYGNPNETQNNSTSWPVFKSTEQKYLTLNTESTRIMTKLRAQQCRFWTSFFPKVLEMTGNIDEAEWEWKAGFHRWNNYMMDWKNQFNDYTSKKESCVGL
Outline: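 Enzyme assay run by an outside lab as part of a 98-target screen of receptors, ion channels and enzymes. Single test concentration of 10 μM; read-out is percent inhibition of enzyme activity versus control, with negative values meaning activation.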

Mus musculus [11] = assay: Pro-cognitive activity in GPR52 knockout C57BL/6N mouse assessed as increase in c-fos gene expression in hippocampus at 30 mg/kg, po measured after 2 hrs […]; assay type: functional, organism-based
Homo sapiens [12] = organism: Homo sapiens; assay: Inhibition of Sodium channel Site 2 (unknown origin) at 10 uM relative to control
Outline: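 Binding and enzyme panel run by an outside contractor against receptors, ion channels and enzymes. Each assay used a single 10 μM test concentration, and results are expressed as percent inhibition. A negative value means stimulation of receptor activity or activation of enzyme activity.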

Adenosine receptor A1 (Homo sapiens), sequence (P30542 whole entry): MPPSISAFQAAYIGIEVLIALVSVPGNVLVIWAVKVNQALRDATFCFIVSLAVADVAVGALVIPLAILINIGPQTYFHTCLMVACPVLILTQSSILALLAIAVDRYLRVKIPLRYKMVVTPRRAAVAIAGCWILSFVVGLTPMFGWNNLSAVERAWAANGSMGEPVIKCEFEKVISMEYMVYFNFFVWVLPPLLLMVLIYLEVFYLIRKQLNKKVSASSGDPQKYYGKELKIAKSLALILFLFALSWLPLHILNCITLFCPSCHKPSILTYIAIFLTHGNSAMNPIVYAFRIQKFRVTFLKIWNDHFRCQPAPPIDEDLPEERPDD

Cc1cc(-n2nc(Cc3cc(F)cc(C(F)(F)F)c3)nc2C)ccc1C(N)=O [TP-024]
inhibition [1]: 33% | inhibition [2]: 8% | Activity (Mus musculus [3]): Active | inhibition [4]: 10% | inhibition [5]: -7% | inhibition [6]: 9% | inhibition (Homo sapiens [7]): -1% | Activity [8]: Non-Toxic | inhibition at 10 µM [9]: -6% | inhibition [10]: 18% | Activity (Mus musculus [11]): inactive | inhibition (Homo sapiens [12]): 1%
